ChEMBL document CHEMBL3244233, “Synthesis and biological activities of some N6- and N9-carbamoyladenines and related ribonucleosides” (1977)
Activity calls are given as the source filed them. The calls are words filed in the database; no cut-off is given here.

Assays:
Format in all cases: functional
L1210 [1] = experiment: Growth inhibition of mouse L1210 cells assessed as viable cells at 10^-4 M after 72 hrs relative to control; settings: L1210, 72 h, read-out: Activity
Method in brief: (§1)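 Nc 37 cells come from a normal human buffy coat, RPMI 6410 from the buffy coat of a myeloblastic leukemia patient, and L1210 is mouse leukemia. Cells were grown in RPMI 1640 with 10% fetal calf serum and exposed to compound at 10^-4 M in medium containing 0.5% Me2SO for 72 h. Viable cell number is expressed as percent of 0.5% Me2SO controls and scored as ++ 30-60%, + 60-80%, ± 80-90%, NA 90-110%.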

[2] = Growth inhibition of human Nc37 cells assessed as viable cells at 10^-4 M after 72 hrs relative to control; settings: NC-37, 72 h, read-out: Activity; method in brief: as §1
[3] = Growth inhibition of human RPMI6410 cells assessed as viable cells at 10^-4 M after 72 hrs relative to control; settings: RPMI 6410, 72 h, read-out: Activity; method in brief: as §1
L1210 [4] = experiment: Growth inhibition of mouse L1210 cells at 10^-4 M after 72 hrs relative to control; settings: L1210, 72 h, read-out: GI; method in brief: as §1
L1210 [5] = experiment: Antitumor activity against mouse L1210 cells allografted in mouse assessed as increase in life span of host
[6] = Growth inhibition of human RPMI6410 cells assessed as viable cells at 10^-5 M after 72 hrs relative to control; settings: RPMI 6410, 72 h, read-out: Activity
[7] = Growth inhibition of human Nc37 cells assessed as viable cells at 10^-5 M after 72 hrs relative to control; settings: NC-37, 72 h, read-out: Activity
L1210 [8] = experiment: Growth inhibition of mouse L1210 cells assessed as viable cells at 10^-5 M after 72 hrs relative to control; settings: L1210, 72 h, read-out: Activity

Row | Compound | viability at 100 µM (L1210 [1]) [%] | viability at 100 µM [2] [%] | viability at 100 µM [3] [%] | inhibition of growth at 100 µM (L1210 [4]) [%] | Activity (L1210 [5]) | viability at 10 µM [6] [%] | viability at 10 µM [7] [%] | viability at 10 µM (L1210 [8]) [%]
1 | O=C(Nc1ncnc2[nH]cnc12)NC1CCCCC1 | 60 | 60 | 60 |  |  |  |  | 
2 | O=C(Nc1ccccc1)Nc1ncnc2c1ncn2C(=O)Nc1ccccc1 | 30 | 60 | 80 |  |  |  |  | 
3 | Nc1ncnc2c1ncn2C(=O)Nc1ccccc1 | 30 | 90 | 60 |  |  |  |  | 
4 | CN(C(=O)Nc1ccccc1Cl)c1ncnc2c1ncn2C(=O)Nc1ccccc1Cl | 30 | 90 | 60 |  |  |  |  | 
5 | CCCCNC(=O)n1cnc2c(N)ncnc21 | > 30 | 30 | 30 | ≥ 70 |  |  |  | 
6 | CCCCNC(=S)Nc1ncnc2[nH]cnc12 | 30 | 30 | 60 |  |  |  |  | 
7 | Nc1ncnc2c1ncn2C(=O)NC(Cc1ccccc1)C(=O)OCc1ccccc1 (centres undefined) | 30 | 60 | 90 |  |  |  |  | 
8 | CC(C)(C)CNC(=O)Nc1ncnc2c1ncn2[C@@H]1O[C@H](CO)[C@@H](O)[C@H]1O | 80 | 90 | 90 |  |  |  |  | 
9 | CCCC(=O)n1cnc2c(N)ncnc21 | 60 | 90 | 60 |  |  |  |  | 
10 | O=C(Nc1ccc(Cl)cc1)Nc1ncnc2c1ncn2[C@@H]1O[C@H](CO)[C@@H](O)[C@H]1O | > 30 | 30 | 30 |  | inactive |  |  | 
11 | CNc1ncnc2c1ncn2C(=O)NC(C)(C)C | 60 | 60 | 60 |  |  |  |  | 
12 | CC(C)C(NC(=O)n1cnc2c(N)ncnc21)C(=O)OCc1ccccc1 (centres undefined) | 30 | 60 | 30 |  |  |  |  | 
13 | O=C(Nc1ccc(F)cc1)Nc1ncnc2[nH]cnc12 | 30 | 90 | 90 |  |  |  |  | 
14 | C=CCNC(=O)n1cnc2c(N)ncnc21 | > 30 | 30 | 60 | ≥ 70 |  |  |  | 
15 | Nc1ncnc2c1ncn2C(=O)NC1CCCCC1 | > 30 | 30 | 30 | ≥ 70 |  |  |  | 
16 | CNC(=S)Nc1ncnc2[nH]cnc12 | 60 | 60 | 60 |  |  |  |  | 
17 | O=C(Nc1ccc(Br)cc1)Nc1ncnc2c1ncn2C(=O)Nc1ccc(Br)cc1 |  | 60 |  |  |  |  |  | 
18 | O=C(NCCc1ccccc1Cl)Nc1ncnc2c1ncn2[C@@H]1O[C@H](CO)[C@@H](O)[C@H]1O |  | 60 |  |  |  |  |  | 
19 | Nc1ncnc2c1ncn2C(=O)N[C@@H](Cc1ccccc1)C(=O)O | > 30 | 30 | 80 | ≥ 70 |  |  |  | 
20 | COc1ccc(NC(=O)Nc2ncnc3c2ncn3C(=O)Nc2ccc(OC)cc2)cc1 | 30 | 90 | 90 |  |  |  |  | 
21 | CCOC(=O)CNC(=O)n1cnc2c(N)ncnc21 | 30 | 60 | 60 |  |  |  |  | 
22 | CNC(=O)n1cnc2c(N)ncnc21 | 30 | 30 | 30 | ≥ 70 | inactive | 60 | 60 | 
23 | CC(OCc1ccccc1)C(NC(=O)n1cnc2c(N)ncnc21)C(=O)OCc1ccccc1 (centres undefined) | > 30 | 60 | 60 | ≥ 70 |  |  |  | 
24 | CNC(=O)Nc1ncnc2c1ncn2C(=O)NC | 80 | 90 | 80 |  |  |  |  | 
25 | CNC(=O)N(C)c1ncnc2c1ncn2C(=O)NC | 30 | 30 | 60 |  |  |  |  | 
26 | CC(C)(C)NC(=O)Nc1ncnc2[nH]cnc12 | 60 | 60 | 60 |  |  |  |  | 
27 | Nc1ncnc2c1ncn2C(=O)NCC(=O)OCc1ccccc1 | > 30 | 60 | 80 | ≥ 70 |  |  |  | 

Row | Compound | viability at 100 µM (L1210 [1]) [%] | viability at 100 µM [2] [%] | viability at 100 µM [3] [%] | inhibition of growth at 100 µM (L1210 [4]) [%] | Activity (L1210 [5]) | viability at 10 µM [6] [%] | viability at 10 µM [7] [%] | viability at 10 µM (L1210 [8]) [%]
28 | O=C(Nc1cccc2ccccc12)Nc1ncnc2c1ncn2C(=O)Nc1cccc2ccccc12 | > 30 | 30 | 30 |  | inactive |  |  | 
29 | O=C(Nc1ccccc1F)Nc1ncnc2c1ncn2[C@@H]1O[C@H](CO)[C@@H](O)[C@H]1O | 30 | 60 | 30 |  |  |  |  | 
30 | CCCCCCCC(=O)n1cnc2c(N)ncnc21 | 30 | 60 | 60 |  |  |  |  | 
31 | CC(=O)n1cnc2c(N)ncnc21 | 30 | 90 | 90 |  |  |  |  | 
32 | O=C(Nc1ccccc1C(F)(F)F)Nc1ncnc2[nH]cnc12 |  | 30 | 90 |  |  |  |  | 
33 | CCCCNC(=O)Nc1ncnc2c1ncn2C(=O)NCCCC | 30 | 90 | 60 |  |  |  |  | 
34 | CCCCNC(=S)n1cnc2c(N)ncnc21 | 60 | 60 | 60 |  |  |  |  | 
35 | CC(=O)OC[C@H]1O[C@@H](n2cnc3c(NC(=O)Nc4ccccc4Cl)ncnc32)[C@H](OC(C)=O)[C@@H]1OC(C)=O | > 30 | 30 | 30 |  |  |  |  | 
36 | Cc1ccc(NC(=O)Nc2[nH]cnc3ncnc2-3)cc1 | > 30 | 90 | 60 |  |  |  |  | 
37 | CC(=O)OC[C@H]1O[C@@H](n2cnc3c(NC(=O)Nc4ccc(Cl)cc4)ncnc32)[C@H](OC(C)=O)[C@@H]1OC(C)=O | > 30 | 30 | 30 |  |  |  |  | 
38 | CC(C)(C)NC(=O)n1cnc2c(N)ncnc21 | > 30 | 60 | 60 | ≥ 70 |  |  |  | 
39 | O=C(NCCc1ccccc1Cl)Nc1ncnc2[nH]cnc12 | 60 | 30 | 60 |  |  |  |  | 
40 | CN(C(=O)Nc1ccccc1)c1ncnc2c1ncn2C(=O)Nc1ccccc1 | 30 | 90 | 60 |  |  |  |  | 
41 | C=CCNC(=O)Nc1ncnc2[nH]cnc12 | 60 | 60 | 60 |  |  |  |  | 
42 | CCOC(=O)n1cnc2c(NC)ncnc21 | 90 | 30 | 30 |  |  |  |  | 
43 | O=C(Nc1ccccc1)Nc1ncnc2[nH]cnc12 | 60 | 60 | 80 |  |  |  |  | 
44 | CCOC(=O)CNC(=O)N(C)c1ncnc2c1ncn2C(=O)NCC(=O)OCC | 60 | 90 | 90 |  |  |  |  | 
45 | CNC(=O)Nc1ncnc2c1ncn2C(=O)Nc1ccccc1 | 30 | 90 | 90 |  |  |  |  | 
46 | CNC(=O)n1cnc2c(NC)ncnc21 | 90 | 30 | 60 |  |  |  |  | 
47 | CNC(=S)n1cnc2c(N)ncnc21 |  |  |  | ≥ 70 | inactive | 30 | 30 | > 30
48 | Nc1ncnc2c1ncn2C(=O)Nc1ccccc1F | 60 | 90 | 60 |  |  |  |  | 
49 | O=C(O)CNC(=O)CNC(=O)Nc1ncnc2[nH]cnc12 | 90 | 90 | 90 |  |  |  |  | 
50 | Cc1ccccc1NC(=O)Nc1ncnc2c1ncn2C(=O)Nc1ccccc1C | 60 | 60 | 90 |  |  |  |  | 
51 | CCCCNC(=O)Nc1ncnc2[nH]cnc12 | 30 | 60 | 60 |  |  |  |  | 
52 | CC(C)(C)NC(=O)n1cnc2c(NC(=O)Nc3ccccc3F)ncnc21 | > 30 | 60 | 60 |  |  |  |  | 
53 | COc1ccc(NC(=O)Nc2ncnc3c2ncn3C(=O)NC(C)(C)C)cc1 | 80 | 90 | 80 |  |  |  |  | 
